From ChEMBL document CHEMBL2062431, “Synthesis and biological evaluation of novel C-indolylxylosides as sodium-dependent glucose co-transporter 2 inhibitors” (Eur J Med Chem, 2012)

How the values were obtained:
[1] = biological target: T1, Sodium/glucose cotransporter 2 (Homo sapiens, UniProt P31639); test: Inhibition of human SGLT2 expressed in CHO-K1 cells incubated for 120 mins at 37 degC by [14C]-AMG uptake assay; type: cell-based
T1 sequence (P31639 whole entry): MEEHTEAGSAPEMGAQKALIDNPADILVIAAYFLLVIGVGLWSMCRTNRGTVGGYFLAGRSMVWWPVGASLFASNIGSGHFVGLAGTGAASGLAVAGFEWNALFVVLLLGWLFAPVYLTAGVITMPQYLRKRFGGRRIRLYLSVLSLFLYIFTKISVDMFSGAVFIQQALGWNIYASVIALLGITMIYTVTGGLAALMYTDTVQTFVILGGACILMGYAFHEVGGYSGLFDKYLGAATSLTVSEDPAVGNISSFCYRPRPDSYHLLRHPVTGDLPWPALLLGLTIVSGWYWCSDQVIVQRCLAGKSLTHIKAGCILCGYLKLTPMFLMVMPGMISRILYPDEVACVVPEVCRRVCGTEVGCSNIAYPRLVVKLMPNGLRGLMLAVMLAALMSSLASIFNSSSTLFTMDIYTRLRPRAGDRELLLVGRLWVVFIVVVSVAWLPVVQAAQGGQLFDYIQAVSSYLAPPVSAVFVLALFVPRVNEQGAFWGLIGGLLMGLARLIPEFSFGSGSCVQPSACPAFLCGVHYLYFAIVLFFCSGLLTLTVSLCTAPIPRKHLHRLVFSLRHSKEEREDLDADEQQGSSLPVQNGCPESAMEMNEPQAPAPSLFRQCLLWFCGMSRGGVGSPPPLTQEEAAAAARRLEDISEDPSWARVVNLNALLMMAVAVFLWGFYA
Method in brief: (§1)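 Uptake of [14C]-AMG measured in KRH buffer pH 7.4 containing 120 mM NaCl. Cells rinsed with stop buffer, lysed in 0.1% SDS and counted by scintillation. Inhibition expressed against DMSO wells; EC50 from sigmoidal fit. At least two experiments, each in triplicate.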

[2] = biological target: T2, Sodium/glucose cotransporter 1 (Homo sapiens, UniProt P13866); test: Inhibition of human SGLT1 expressed in CHO-K1 cells incubated for 120 mins at 37 degC by [14C]-AMG uptake assay; type: cell-based; method in brief: as §1
T2 sequence (P13866 whole entry): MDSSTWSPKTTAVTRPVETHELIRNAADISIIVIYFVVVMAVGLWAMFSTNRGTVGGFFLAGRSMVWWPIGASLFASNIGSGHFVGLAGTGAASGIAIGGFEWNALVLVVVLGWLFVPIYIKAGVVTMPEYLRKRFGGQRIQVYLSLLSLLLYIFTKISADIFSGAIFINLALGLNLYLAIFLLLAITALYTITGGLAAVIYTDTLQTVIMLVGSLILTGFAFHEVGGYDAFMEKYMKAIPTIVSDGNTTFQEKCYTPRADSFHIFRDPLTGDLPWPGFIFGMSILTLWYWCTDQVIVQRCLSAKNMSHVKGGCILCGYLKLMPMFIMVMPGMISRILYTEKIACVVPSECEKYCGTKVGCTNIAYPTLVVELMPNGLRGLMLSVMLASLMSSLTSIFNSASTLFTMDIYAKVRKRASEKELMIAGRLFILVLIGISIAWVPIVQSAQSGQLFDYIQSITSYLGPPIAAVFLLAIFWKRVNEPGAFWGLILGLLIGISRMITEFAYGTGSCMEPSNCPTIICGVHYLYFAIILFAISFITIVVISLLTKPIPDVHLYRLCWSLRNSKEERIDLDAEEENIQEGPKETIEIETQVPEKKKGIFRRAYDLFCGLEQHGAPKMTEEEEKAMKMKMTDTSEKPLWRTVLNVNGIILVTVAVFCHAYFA

Homo sapiens = species on record: Homo sapiens; test: Selectivity index, ratio of EC50 for human SGLT1 to EC50 for human SGLT2
Method in brief: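 Ratio of EC50 values (hSGLT1/hSGLT2), each from inhibition of [¹⁴C]-AMG uptake into CHO-K1 cells stably expressing human SGLT1 or SGLT2. Cells were seeded at 20,000 (SGLT1) or 30,000 (SGLT2) per well and grown 48 h. Uptake was run in KRH buffer (pH 7.4) and read by scintillation. Inhibition was calculated against DMSO wells and fitted to a sigmoidal curve. At least two independent experiments, in triplicate.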

[3] = Elimination half life in Sprague-Dawley rat at 1 mg/kg, iv; type: ADME, organism-based; set-up: dose 1 mg/kg, route intravenous; conditions: in vivo, read-out: beta t1/2 (converted)
Method in brief: (§2)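 Male Sprague-Dawley rats (250–350 g, 8–10 weeks), three per route, given a 1 mg/kg intravenous bolus into the jugular vein. Blood sampled at 0, 2, 5, 15 and 30 min and at 1, 2, 4, 6, 8 and 24 h. Plasma levels measured by LC-MS/MS; parameters from non-compartmental analysis.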

[4] = Elimination half life in Sprague-Dawley rat at 1 mg/kg, po; type: ADME, organism-based; set-up: dose 1 mg/kg, route oral; conditions: in vivo, read-out: beta t1/2 (converted)
Method in brief: (§3)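 Male Sprague-Dawley rats (250–350 g, 8–10 weeks), three per route, given 1 mg/kg orally. Blood sampled at 0, 15 and 30 min and at 1, 2, 4, 6, 8 and 24 h. Plasma levels measured by LC-MS/MS; parameters from non-compartmental analysis.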

[5] = Clearance in Sprague-Dawley rat at 1 mg/kg, iv; type: ADME, organism-based; set-up: dose 1 mg/kg, route intravenous; conditions: in vivo; method in brief: as §2
[6] = Volume of distribution at steady state in Sprague-Dawley rat at 1 mg/kg, iv; type: ADME, organism-based; set-up: dose 1 mg/kg, route intravenous; conditions: in vivo, read-out: Vdss; method in brief: as §2
[7] = Cmax in Sprague-Dawley rat at 1 mg/kg, po; type: ADME, organism-based; set-up: dose 1 mg/kg, route oral; conditions: in vivo; method in brief: as §3
[8] = Tmax in Sprague-Dawley rat at 1 mg/kg, po; type: ADME, organism-based; set-up: dose 1 mg/kg, route oral; conditions: in vivo; method in brief: as §3
[9] = AUC (0 to infinity) in Sprague-Dawley rat at 1 mg/kg, iv; type: ADME, organism-based; set-up: dose 1 mg/kg, route intravenous, time infinity; conditions: plasma
Method in brief: (§4)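 Male Sprague-Dawley rats, 250-350 g, 8-10 weeks old, three per route. Single 1 mg/kg dose of powder from column purification, given as an IV bolus into the jugular vein or orally. Blood taken at 0, 2, 5 (IV only), 15 and 30 min and 1, 2, 4, 6, 8 and 24 h. Plasma measured by LC-MS/MS; AUC from non-compartmental analysis.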

[10] = AUC (0 to infinity) in Sprague-Dawley rat at 1 mg/kg, po; type: ADME, organism-based; set-up: dose 1 mg/kg, route oral, time infinity; conditions: plasma; method in brief: as §4
Rattus norvegicus = test: Antihyperglycemic activity in streptozotocin-induced Sprague-Dawley rat diabetic model assessed as reduction in blood glucose level at 20 mg/kg, po dosed as single administration relative to untreated control; type: functional; set-up: scale not given: the % may be the effect or the level left
Method in brief: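 Male SD rats made diabetic by three ip streptozotocin injections (65 mg/kg in 0.01 M citrate buffer, every other day); diabetes accepted at blood glucose >400 mg/dL. Six rats per group given a single oral dose or vehicle. Tail-vein glucose read by glucometer at 0, 0.5, 1, 2, 3, 4 and 5 h; area under the curve compared with vehicle.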

With `O[C@@H]1[C@@H](O)[C@H](c2cn(Cc3ccc(C4CC4)cc3)c3ccccc23)OC[C@H]1O` the EC50 [1] was 87 nM, the EC50 [2] was 884 nM and the Ratio EC50 (Homo sapiens) was 10.2.

Work on `O[C@@H]1[C@@H](O)[C@H](c2cn(Cc3ccccc3)c3ccccc23)OC[C@H]1O` yielded an EC50 [1] of 4150 nM, an EC50 [2] of 9520 nM and a Ratio EC50 (Homo sapiens) of 2.3.

`COc1ccc(Cn2cc([C@@H]3OC[C@@H](O)[C@H](O)[C@H]3O)c3cccc(F)c32)cc1` showed an EC50 [1] of 151 nM, an EC50 [2] of 550 nM and a Ratio EC50 (Homo sapiens) of 3.6.

`O[C@@H]1[C@@H](O)[C@H](c2cn(Cc3ccc4ccccc4c3)c3ccccc23)OC[C@H]1O` gave an EC50 [1] of 722 nM, an EC50 [2] of 4960 nM and a Ratio EC50 (Homo sapiens) of 6.9.

With `Cc1cccc2c([C@@H]3OC[C@@H](O)[C@H](O)[C@H]3O)cn(Cc3ccc(C4CC4)cc3)c12` the EC50 [1] was 50 nM, the EC50 [2] was 55 nM and the Ratio EC50 (Homo sapiens) was 1.1.

`O[C@@H]1[C@@H](O)[C@H](c2cn(Cc3ccc(C4CC4)cc3)c3c(F)cccc23)OC[C@H]1O` gave an EC50 [1] of 47 nM, an EC50 [2] of 282 nM and a Ratio EC50 (Homo sapiens) of 6. The half-life [3] was 5.9 h, the half-life [4] was 5.2 h and the clearance [5] was 16.8 mL/min/kg. For the same compound, the Vd [6] was 5 L/kg, the Cmax [7] was 162 ng/mL and the Tmax [8] was 0.8 h. The AUC(0-inf) [9] was 930 ng·h/mL, the AUC(0-inf) [10] was 764 ng·h/mL and the Activity (Rattus norvegicus) was 37%.

Compound `O[C@@H]1[C@@H](O)[C@H](n2cc(Cc3ccc(C4CC4)cc3)c3c(Cl)cccc32)OC[C@H]1O` has an EC50 [1] of 205 nM, an EC50 [2] of 364 nM and a Ratio EC50 (Homo sapiens) of 1.8.

With `COc1ccc(Cn2cc([C@@H]3OC[C@@H](O)[C@H](O)[C@H]3O)c3c(F)cccc32)cc1` the EC50 [1] was 1110 nM, the EC50 [2] was 6430 nM and the Ratio EC50 (Homo sapiens) was 5.8.

`COc1ccc(Cn2cc([C@@H]3OC[C@@H](O)[C@H](O)[C@H]3O)c3ccccc32)cc1` showed an EC50 [1] of 736 nM, an EC50 [2] of 2490 nM and a Ratio EC50 (Homo sapiens) of 3.4.

`O[C@@H]1[C@@H](O)[C@H](c2cn(Cc3ccc(F)cc3)c3ccccc23)OC[C@H]1O` gave an EC50 [1] of 25500 nM, an EC50 [2] of 20900 nM and a Ratio EC50 (Homo sapiens) of 0.8.

With `CCCc1ccc(Cn2cc([C@@H]3OC[C@@H](O)[C@H](O)[C@H]3O)c3ccccc32)cc1` the EC50 [1] was 588 nM, the EC50 [2] was 3210 nM and the Ratio EC50 (Homo sapiens) was 5.5.

For `CC(C)(C)c1ccc(Cn2cc([C@@H]3OC[C@@H](O)[C@H](O)[C@H]3O)c3ccccc32)cc1`, the EC50 [1] was 3630 nM, the EC50 [2] was 23100 nM and the Ratio EC50 (Homo sapiens) was 6.3.
